Source: ChEMBL document CHEMBL4373713, “Effect of 1-Deoxynojirimycin Isolated from Mulberry Leaves on Glucose Metabolism and Gut Microbiota in a Streptozotocin-Induced Diabetic Mouse Model” (J Nat Prod, 2019)
Activity calls are given as the source filed them. The calls are words filed in the database; no cut-off is given here.

What was measured:
Mus musculus [1] = assay: Antidiabetic activity in STZ-induced Kunming mouse model of diabetes assessed as increase in Alistipes level in feces at 31.25 to 125 mg/kg, po administered QD administered via gavage for 4 weeks by 16S rDNA based DNA sequencing analysis; type: functional, organism-based
Mus musculus [2] = assay: Antidiabetic activity in STZ-induced Kunming mouse model of diabetes assessed as increase in glucose tolerance 31.25 to 125 mg/kg, po administered QD administered via gavage for 4 weeks and measured on day 26 followed by glucose challenge after 30 mins during compound dosing by OGTT; type: functional, organism-based
How it was run: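 On treatment day 26, after a 12 h fast, diabetic mice received oral glucose at 2.0 g/kg. Tail-tip blood glucose was read at 0, 30, 60, 90 and 120 min. Daily gavage dosing was 31.25–125 mg/kg, n=10 per group.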

Mus musculus [3] = assay: Antidiabetic activity in po dosed STZ-induced Kunming mouse model of diabetes assessed as reduction in fasting serum insulin level administered QD administered via gavage for 4 weeks; type: functional, organism-based
How it was run: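 Fasting serum insulin was measured by commercial kit on plasma from orbital-sinus blood taken after an overnight fast at day 28. HOMA-IR was derived to assess insulin sensitivity. Diabetic mice were gavaged daily at 31.25–125 mg/kg. Mean ± SD, Duncan's test.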

Mus musculus [4] = assay: Antidiabetic activity in STZ-induced Kunming mouse model of diabetes assessed as increase in Oscillibacter level in feces at 31.25 to 125 mg/kg, po administered QD administered via gavage for 4 weeks by 16S rDNA based Illumina sequencing method; type: functional, organism-based
Mus musculus [5] = assay: Antidiabetic activity in po dosed STZ-induced Kunming mouse model of diabetes assessed as increase in Bacteroidetes level in feces administered QD administered via gavage for 4 weeks by 16S rDNA based Illumina sequencing method; type: functional, organism-based
Mus musculus [6] = assay: Antidiabetic activity in STZ-induced Kunming mouse model of diabetes assessed as increase in HDL-C level at 31.25 to 125 m/kg, po administered QD administered via gavage for 4 weeks; type: functional, organism-based
How it was run: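 STZ/high-fat-diet diabetic Kunming mice (n=10/group) were gavaged daily for 28 days at 31.25–125 mg/kg. After an overnight fast, orbital-sinus blood was taken and plasma was spun at 1000g, 4 °C. TC, TG and HDL-C were measured by kit. LDL-C was calculated by Friedewald: TC − (HDL-C + TG/2.2), with TG below 4.5 mmol/L. Data are mean ± SD, Duncan's test.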

Mus musculus [7] = assay: Antidiabetic activity in po dosed STZ-induced Kunming mouse model of diabetes assessed as increase in Firmicutes level in feces administered QD administered via gavage for 4 weeks by 16S rDNA based Illumina sequencing method; type: functional, organism-based
Mus musculus [8] = assay: Antidiabetic activity in STZ-induced Kunming mouse model of diabetes assessed as increase in Lactobacillus level in feces at 31.25 to 125 mg/kg, po administered QD administered via gavage for 4 weeks by 16S rDNA based Illumina sequencing method; type: functional, organism-based
Mus musculus [9] = assay: Antidiabetic activity in STZ-induced Kunming mouse model of diabetes assessed as decrease in Bacteroidales S24-7 level in feces at 62.5 to 125 mg/kg, po administered QD administered via gavage for 4 weeks by 16S rDNA based DNA sequencing analysis; type: functional, organism-based
Mus musculus [10] = assay: Antidiabetic activity in STZ-induced Kunming mouse model of diabetes assessed as down regulation of glucose-6-phosphatase expression level in liver at 62.5 to 125 m/kg, po administered QD administered via gavage for 4 weeks by Western blot analysis; type: functional, organism-based
How it was run: (§1)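 Livers from diabetic mice after 28 days of daily gavage (31.25–125 mg/kg) were homogenized and spun at 14 000g, 4 °C. Proteins were run on 10% SDS-PAGE and transferred to PVDF, then blocked in 5% milk for 1 h. Primary antibodies (GK, PK, PFK, PCB, PEPCK, FBPase, G-6-Pase, p-IR Tyr999, p-IRS-1 Ser307) were applied for 1 h at 25 °C, followed by HRP anti-rabbit IgG and ECL detection. Mean ± SD, Duncan's test.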

Mus musculus [11] = assay: Antidiabetic activity in STZ-induced diabetic Kunming mouse assessed as increase in body weight gain at 62.5 to 125 mg/kg, po QD administered via gavage for 4 weeks and measured every 3 days for 28 day
Mus musculus [12] = assay: Antidiabetic activity in STZ-induced Kunming mouse model of diabetes assessed as decrease in Anaer-ostipes level in feces at 31.25 to 125 mg/kg, po administered QD administered via gavage for 4 weeks by 16S rDNA based DNA sequencing analysis; type: functional, organism-based
Mus musculus [13] = assay: Antidiabetic activity in STZ-induced Kunming mouse model of diabetes assessed as increase in LPL mRNA level at 31.25 to 125 m/kg, po administered QD administered via gavage for 4 weeks by RT-PCR analysis; type: functional, organism-based
How it was run: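 Liver RNA was Trizol-extracted and reverse-transcribed. qPCR ran 95 °C 10 min, then 45 cycles of 95 °C 15 s, 55 °C 20 s and 72 °C 30 s. LPL was normalized to β-actin and quantified by 2−ΔΔCt. Samples came from STZ/high-fat-diet diabetic mice gavaged daily for 28 days at 31.25–125 mg/kg.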

Mus musculus [14] = assay: Antidiabetic activity in STZ-induced Kunming mouse model of diabetes assessed as increase in hepatic glycogen level at 31.25 to 125 m/kg, po administered QD administered via gavage for 4 weeks; type: functional, organism-based
How it was run: (§2)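 Diabetic mice (high-fat diet plus STZ 35 mg/kg i.p.) were dosed by gavage once daily for 28 days at 31.25–125 mg/kg. After an overnight fast at endpoint, liver and plasma were collected. ALT, hepatic glycogen and pyruvic acid were measured with commercial kits.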

Mus musculus [15] = assay: Antidiabetic activity in STZ-induced Kunming mouse model of diabetes assessed as decrease in Escherichia-Shigella level in feces at 31.25 to 125 mg/kg, po administered QD administered via gavage for 4 weeks by 16S rDNA based Illumina sequencing method; type: functional, organism-based
Mus musculus [16] = assay: Antidiabetic activity in STZ-induced Kunming mouse model of diabetes assessed as down regulation of fructose-1-6-phosphatase expression level in liver at 31.25 to 125 m/kg, po administered QD administered via gavage for 4 weeks by Western blot analysis; type: functional, organism-based; how it was run: as §1
Mus musculus [17] = assay: Antidiabetic activity in STZ-induced Kunming mouse model of diabetes assessed as increase in Lackno-spiraceae NK4A136 level in feces at 31.25 to 125 mg/kg, po administered QD administered via gavage for 4 weeks by 16S rDNA based Illumina sequencing method; type: functional, organism-based
Mus musculus [18] = assay: Antidiabetic activity in STZ-induced Kunming mouse model of diabetes assessed as increase in GK expression level in liver at 62.5 to 125 m/kg, po administered QD administered via gavage for 4 weeks by Western blot analysis; type: functional, organism-based; how it was run: as §1
Mus musculus [19] = assay: Antidiabetic activity in STZ-induced Kunming mouse model of diabetes assessed as decrease in pyruvic acid level at 31.25 to 125 m/kg, po administered QD administered via gavage for 4 weeks; type: functional, organism-based; how it was run: as §2
Mus musculus [20] = assay: Antidiabetic activity in STZ-induced Kunming mouse model of diabetes assessed as decrease in Ruminococcus level in feces at 31.25 to 125 mg/kg, po administered QD administered via gavage for 4 weeks by 16S rDNA based DNA sequencing analysis; type: functional, organism-based

With OC[C@H]1NC[C@H](O)[C@@H](O)[C@@H]1O the Activity (Mus musculus [1]) was “Active”, the Activity (Mus musculus [2]) was “Active” and the Activity (Mus musculus [3]) was “Dose-dependent effect”. For the same compound, the Activity (Mus musculus [4]) was “Active”, the Activity (Mus musculus [5]) was “Dose-dependent effect” and the Activity (Mus musculus [6]) was “Active”. The Activity (Mus musculus [7]) was “Dose-dependent effect”, the Activity (Mus musculus [8]) was “Active” and the Activity (Mus musculus [9]) was “Active”. For the same compound, the Activity (Mus musculus [10]) was “Active”, the Activity (Mus musculus [11]) was “Active” and the Activity (Mus musculus [12]) was “Active”. For the same compound, the Activity (Mus musculus [13]) was “Active”, the Activity (Mus musculus [14]) was “Active” and the Activity (Mus musculus [15]) was “inactive”. The Activity (Mus musculus [16]) was “Active”, the Activity (Mus musculus [17]) was “Active” and the Activity (Mus musculus [18]) was “Active”. The Activity (Mus musculus [19]) was “Active” and the Activity (Mus musculus [20]) was “Active”.
